Screening results (PubChem BioAssay)
M5 PAM – potentiates acetylcholine response at human M5 receptor; P08912; CHO-K1 hM5, Fluo-8 calcium, ACh EC20 PAM; 0% = ACh EC20, 100% = ACh EC100; activation, % at 3 µM; 360,000 tested, 0.3% active; AID 624038;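 active = activation above the run cutoff, the mean activation of all test compounds plus 3 SD, cut at about 18% in these data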
Target sequence (P08912 whole entry, looked up): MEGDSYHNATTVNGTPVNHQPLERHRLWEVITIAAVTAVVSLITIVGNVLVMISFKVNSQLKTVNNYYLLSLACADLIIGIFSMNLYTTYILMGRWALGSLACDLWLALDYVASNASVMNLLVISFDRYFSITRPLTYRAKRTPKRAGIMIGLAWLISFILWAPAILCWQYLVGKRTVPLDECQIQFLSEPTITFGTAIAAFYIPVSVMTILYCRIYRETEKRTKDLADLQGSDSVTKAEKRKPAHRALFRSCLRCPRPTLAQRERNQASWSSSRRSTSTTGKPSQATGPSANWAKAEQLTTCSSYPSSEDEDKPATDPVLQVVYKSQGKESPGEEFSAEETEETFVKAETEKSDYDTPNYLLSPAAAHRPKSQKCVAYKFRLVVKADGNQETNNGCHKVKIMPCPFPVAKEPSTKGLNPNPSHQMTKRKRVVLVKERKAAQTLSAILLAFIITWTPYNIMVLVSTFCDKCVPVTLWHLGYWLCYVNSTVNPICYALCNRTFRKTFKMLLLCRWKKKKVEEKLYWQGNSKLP
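Test system: CHO-K1 hM5 cells / Doses: single-point, 3 µM nominal / Times: Post-acetylcholine fluorescence recording 140 s / Technique: Fluo-8 calcium fluorescence / Measure: Max/basal fluorescence ratio as % of EC20–EC100 ACh window / Benchmarks: low control EC20 acetylcholine (0%), high control EC100 acetylcholine (100%) / Replicates: one well per compound, no replicates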
CHRM4 antagonist – CHRM4 antagonism in calcium assay. CHO-hM4 cells, ACh EC80, Fluo-8 calcium fluorescence. inhibition, % at 3 µM. 360,000 tested, 0.73% active. AID 624125;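 active = inhibition above its plate's cutoff, the mean inhibition of sample wells plus 3 SD, cut at about 27% in these data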
M5 ag – CHRM5 agonism in calcium assay | activation, % at 3 µM | AID 624037 | 360,000 tested, 0.19% active | CHO-K1 hM5 cells, Fluo-8 calcium fluorescence; 0% DMSO wells, 100% maximal acetylcholine response | P08912;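 active = activation above the run's mean over test compounds plus 3 SD, cut at about 23% in these data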;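 note: signal is peak over basal fluorescence ratio across the kinetic read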
CHRM4 PAM – potentiates acetylcholine response at human M4 receptor. P08173. CHO-K1 hM4/Gqi5, Fluo-8 calcium fluorescence, ACh EC20; 0% = ACh EC20, 100% = maximal ACh. activation, % at 3 µM. 360,000 tested, 0.4% active. AID 624126;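 active = activation above its plate's cutoff, the mean activation of sample wells plus 3 SD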
CHRM4 agonist – CHRM4 agonism in calcium assay | P08173 | CHO-K1 hM4/Gqi5, Fluo-8 calcium fluorescence; vehicle 0%, full acetylcholine response 100% | activation, % at 3 µM | 360,000 tested, 0.14% active;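 active = activation above the run mean over all test wells plus 3 SD, cut at about 32% in these data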;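 note: peak over basal fluorescence ratio per well then scaled between controls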
CHRM5 antagonist – antagonists of human muscarinic M5 receptor (CHRM5) | P08912 | CHO-hM5 cells, Fluo-8 calcium fluorescence, ACh EC80 | inhibition, % at 3 µM | 360,000 tested, 0.59% active;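 active = inhibition above a per-plate cutoff, the mean of that plate's test compounds plus 3 SD, cut at about 27% in these data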
Each line names hits and unclear results; the compound was inactive in the other large screens. This is a sample that favours compounds with a hit; in the whole collection about 1.8% have one here.

Cc1cccc(N/C(N)=N/c2nc(C)cc(C)n2)c1	CHRM4 agonist 37
Cn1cc(CN2CCCCC2C(=O)Nc2ccc(-n3cccn3)cc2)cn1 (stereo not given)	CHRM5 antagonist 27.3
CCCCOc1ccc(Cc2c(O)nc(SC)[nH]c2=O)cc1	M5 PAM 51.3, CHRM4 PAM 17.8, CHRM5 antagonist 29.7
COC(=O)c1ccc2nc(-c3ccc(OC)c(OC)c3)c(Cc3ccc(OC)cc3C)n2c1	none
CCN(CC)CC(=O)Nc1c(C)cc(C(C)(C)C)cc1C	none
CCn1cc(C(=O)N(C)c2ccc(OC)cc2OC)c2cc(OC)c(OC)cc2c1=O	CHRM4 PAM 13.7
CCc1nc(SCc2ccc(Cl)cc2)n[nH]1	none
NCCc1nnc(SCc2ccc(F)cc2)o1	none
CC(=O)c1cnc(N2CCCCC2)nc1C	M5 PAM 18.2, CHRM4 antagonist 30.9
CC1CN(C(C)C)C(=S)NC1=O (stereo not given)	none
O=C(Nc1ccccc1N1CCOCC1)c1cc(-c2ccco2)nc2ccccc12	CHRM4 antagonist 35
COc1ccc(NS(=O)(=O)c2cccc(C(=O)NCC(c3ccccc3OC)N3CCCC3)c2)cc1 (stereo not given)	none
COc1ccc(NC(=O)CSc2ncnc3c2cnn3Cc2ccccc2)cc1OC	CHRM4 antagonist 28.6
O=C(CN1CCOCC1)N/N=C/c1ccc(-c2cccc(Cl)c2Cl)o1	none
Cc1ccc2c(C)c(C(=O)NCc3ccc(S(N)(=O)=O)cc3)oc2c1C	M5 PAM 27
CC(=NNC(=O)c1ccncc1)c1ccccc1O	none
CSc1ncc(CN2CCN(CC=C(C)C)C(CCO)C2)cn1 (stereo not given)	none
C=C1CC2(OC1=O)c1ccccc1CCc1ccccc12	CHRM4 antagonist 48
CC(=O)N1N=C(c2ccc(Cl)cc2)OC1c1ccc(C(C)C)cc1 (stereo not given)	M5 PAM 33
O=C(O)c1ccccc1COc1ccccc1Cl	none
Cc1cc(NC(=O)COc2ccc(C)c(C)c2)no1	none
Cc1ccccc1C(c1ncccc1C)N(C)C(=O)C1CCN(CCOc2ccc(Cl)cc2Cl)CC1 (stereo not given)	none
O=C(Nc1cccc(C(=O)O)c1)/C(=C/c1ccc2c(c1)OCO2)NC(=O)c1cccc(Br)c1	CHRM5 antagonist 28
Cc1ccc(-c2cc3nc(NCCc4ccncc4)n(C)c(=O)c3s2)cc1	none
CC(=NNC(=O)c1ccncc1)c1ccc2ccccc2c1O	M5 ag 194, CHRM4 agonist 57
CCN1CCC2(CC1)Oc1c(OC)cccc1C1CC(c3cccnc3)=NN12 (stereo not given)	none
CC(=O)Nc1ccc(NC(=O)C(C)OC(=O)CCCOc2ccc(Cl)c(C)c2)cc1 (stereo not given)	none
CCCCNC(=O)C1(C)CCN1C(=O)c1cc(-c2ccccc2)cs1 (stereo not given)	none
O=C(CN1C(=O)COc2ccccc21)NCCN1CCC(Cc2ccccc2)CC1	CHRM4 antagonist 28
CC(=O)NCC(=O)N(c1ccccc1)C1(C(=O)NC2CCCCC2)CCCCC1	M5 PAM 20
COc1ccc(Cl)cc1NC(=O)CSc1sc2c(O)cc(=O)[nH]c2c1C#N	CHRM4 PAM 23
COc1cc(CNc2ncnc3c2ncn3[C@H]2CN(Cc3ccc4c(c3)OCO4)C[C@@H](CO)O2)cc(OC)c1OC	none
CCN(C(=O)CSc1nccc(=O)[nH]1)C1CCCCC1	none
c1ccc2c(c1)CC(N1CCCCC1)c1ccccc1S2 (stereo not given)	none
C[C@@H](CN1CCC[C@H]1CN1C(N)=NC[C@@H]1Cc1ccccc1)N1C[C@@H](Cc2ccccc2)N(CCc2ccc(Cl)c(Cl)c2)C1=N	CHRM5 antagonist 38.8
CCOC(=O)C1CCCN(C2=NC(=O)/C(=C/c3ccc(N(C)C)cc3)S2)C1 (stereo not given)	CHRM4 agonist 41
CCC(CC)C(=O)c1c[nH]c(C(=O)NCc2ccccc2OC)c1	none
O=C(NCc1ccccc1)C1=C[C@@H](C2CCCCC2)C[C@@H](OCCCCO)O1	none
CCOC(=O)c1csc(-c2csc(CCNC(=O)c3ccccc3)n2)n1	none
CC(C)N1CCN(S(=O)(=O)c2ccccc2)c2ccccc21	none
CCc1ccc(C(C)NC(=O)COC(=O)c2ccc(-n3cnnn3)cc2)cc1 (stereo not given)	none
O=C(CSc1nnc(NC(=O)c2ccco2)s1)Nc1ccc(F)cc1F	none
CCCCc1c(-c2ccccc2OC)ncn1C1CCCC1	none
CCc1ccc(OC2(C)CCN(Cc3ccccc3OC(F)F)C2)cc1 (stereo not given)	none
CCn1c(CNc2ccc(C)cc2)nnc1SCC(=O)NCc1ccccc1	CHRM4 PAM 30.6
CCO[C@@H]1OC(C(=O)NCc2ccccc2)=C[C@H](c2csc3ccccc23)[C@H]1CCCO	CHRM4 antagonist 27, CHRM4 agonist 42
O=C1NCC(COCC2CC=CCC2)O1 (stereo not given)	CHRM4 PAM 28
Oc1ccccc1NCC(O)Cn1ccc2ccccc21 (stereo not given)	CHRM4 antagonist 35
COC(=O)[C@H]1C[C@@]2(O)CN(S(=O)(=O)c3ccc(C)cc3)C[C@@]2(OC(=O)Nc2c(C)noc2C)C[C@H]1C(=O)OC	none
CCCCN1C(=O)/C(=C/C=C2\Oc3ccccc3N2CC)SC1=S	M5 ag 47.6
COc1ccccc1CCn1cnc(-c2ccc(Br)cc2)c1C(C)C	none
CC1(C)CC(CC(=O)O)(c2ccc(Cl)cc2)CCO1 (stereo not given)	CHRM4 PAM 17
Oc1ccc(-c2n[nH]c(C(F)(F)F)c2-c2ccccc2)c(O)c1	CHRM4 antagonist 46.8, CHRM5 antagonist 63.6
CCOC(=O)c1c(-c2ccc(C)o2)csc1NC(=O)CSc1nnnn1-c1ccccc1	CHRM4 antagonist 29.7
CC1(c2ccc(OC(F)F)cc2)NC(=O)N(CC(=O)Nc2ccc(OC(F)F)cc2)C1=O (stereo not given)	M5 ag 27, CHRM4 agonist 38
COc1ccc2c(c1)[C@H]1[C@H](CO2)[C@H](c2ccccc2)[C@]2(C)C(=O)Nc3ccc(C)cc3C(=O)N12	none
